Source: ChEMBL document CHEMBL2069193 (Bioorg Med Chem Lett, 2012)
One block for each molecule: values may come before it.

Key:
[1] = tested on: CHO; test: Cytotoxicity against CHO cells; format: cell-based; settings: Cricetulus griseus
[2] = tested on: LAD2; test: Inhibition of human LAD2 cells degranulation preincubated for 30 mins before streptavidin stimulation measured after 30 mins by measuring beta-hexosaminidase activity; format: functional, cell-based
Outline: (§1)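 LAD2 mast cells sensitized overnight at 37 °C, 5% CO2 with 100 ng/ml biotin-IgE in StemPro-34 growth medium with 2 mM glutamine and 100 ng/ml SCF. They were washed into release buffer, plated at 10,000 cells/well, given drug for 30 min, then 125 ng/ml streptavidin for 30 min. Supernatant and freeze-thaw lysate were incubated 90 min at 37 °C with 1 mM p-nitrophenyl-N-acetyl-D-glucosamide, citrate pH 4.5.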

[3] = tested on: LAD2; test: Inhibition of human LAD2 cells degranulation at 1 uM preincubated for 30 mins before streptavidin stimulation measured after 30 mins by measuring beta-hexosaminidase activity; format: functional; outline: as §1
[4] = target: Mitogen-activated protein kinase 10 (Homo sapiens) (UniProt P53779); test: Inhibition of human JNK3 at 1 uM
[5] = target: Tyrosine-protein kinase ITK/TSK (Homo sapiens) (UniProt Q08881); test: Inhibition of human Itk at 1 uM
[6] = target: 3-phosphoinositide-dependent protein kinase 1 (PDPK1) (Homo sapiens) (UniProt O15530); test: Inhibition of human PDK1 at 1 uM
[7] = target: Protein kinase C beta type (Homo sapiens) (UniProt P05771); test: Inhibition of human PKCbeta2 at 1 uM
[8] = target: Cyclin-dependent kinase 1/cyclin B1 (Homo sapiens) (UniProt P06493+P14635); test: Inhibition of human CDK1/cyclinB at 1 uM; format: protein-complex assay
[9] = target: Tyrosine-protein kinase Yes (Homo sapiens) (UniProt P07947); test: Inhibition of human Yes at 1 uM
[10] = target: Serine/threonine-protein kinase Chk1 (Homo sapiens) (UniProt O14757); test: Inhibition of human CHK1 at 1 uM
Chain of Serine/threonine-protein kinase Chk1 (Homo sapiens) (O14757 whole entry): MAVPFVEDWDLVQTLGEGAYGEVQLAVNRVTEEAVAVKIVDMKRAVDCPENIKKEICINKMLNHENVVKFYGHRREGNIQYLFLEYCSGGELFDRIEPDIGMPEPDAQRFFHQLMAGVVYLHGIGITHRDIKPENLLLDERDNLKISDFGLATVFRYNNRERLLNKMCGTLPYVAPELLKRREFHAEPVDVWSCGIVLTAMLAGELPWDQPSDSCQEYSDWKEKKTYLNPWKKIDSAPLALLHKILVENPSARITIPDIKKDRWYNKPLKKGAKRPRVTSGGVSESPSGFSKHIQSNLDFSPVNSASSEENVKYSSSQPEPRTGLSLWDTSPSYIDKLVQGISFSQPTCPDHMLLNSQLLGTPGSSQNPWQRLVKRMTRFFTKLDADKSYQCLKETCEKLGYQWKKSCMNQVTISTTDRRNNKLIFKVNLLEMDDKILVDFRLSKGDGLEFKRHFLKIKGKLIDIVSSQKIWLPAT

[11] = target: Vascular endothelial growth factor receptor 1 (Homo sapiens) (UniProt P17948); test: Inhibition of human Flt1 at 1 uM
[12] = target: Tyrosine-protein kinase BTK (Homo sapiens) (UniProt Q06187); test: Inhibition of human BTK at 1 uM
[13] = target: Mitogen-activated protein kinase kinase kinase 7 (Homo sapiens) (UniProt O43318); test: Inhibition of human TAK1 at 1 uM
[14] = target: Casein kinase I isoform delta (Homo sapiens) (UniProt P48730); test: Inhibition of human CK1delta at 1 uM
[15] = target: Tyrosine-protein kinase Fgr (Homo sapiens) (UniProt P09769); test: Inhibition of human Fgr at 1 uM
[16] = target: Receptor-type tyrosine-protein kinase FLT3 (Homo sapiens) (UniProt P36888); test: Inhibition of human Flt3 at 1 uM
[17] = target: Dual specificity mitogen-activated protein kinase kinase 6 (Homo sapiens) (UniProt P52564); test: Inhibition of human MKK6 at 1 uM
[18] = target: Inhibitor of nuclear factor kappa-B kinase subunit beta (Homo sapiens) (UniProt O14920); test: Inhibition of human IKKbeta at 1 uM
[19] = target: Rho-associated protein kinase 2 (Homo sapiens) (UniProt O75116); test: Inhibition of human ROCK2 at 1 uM
Chain of Rho-associated protein kinase 2 (Homo sapiens) (O75116 whole entry, looked up): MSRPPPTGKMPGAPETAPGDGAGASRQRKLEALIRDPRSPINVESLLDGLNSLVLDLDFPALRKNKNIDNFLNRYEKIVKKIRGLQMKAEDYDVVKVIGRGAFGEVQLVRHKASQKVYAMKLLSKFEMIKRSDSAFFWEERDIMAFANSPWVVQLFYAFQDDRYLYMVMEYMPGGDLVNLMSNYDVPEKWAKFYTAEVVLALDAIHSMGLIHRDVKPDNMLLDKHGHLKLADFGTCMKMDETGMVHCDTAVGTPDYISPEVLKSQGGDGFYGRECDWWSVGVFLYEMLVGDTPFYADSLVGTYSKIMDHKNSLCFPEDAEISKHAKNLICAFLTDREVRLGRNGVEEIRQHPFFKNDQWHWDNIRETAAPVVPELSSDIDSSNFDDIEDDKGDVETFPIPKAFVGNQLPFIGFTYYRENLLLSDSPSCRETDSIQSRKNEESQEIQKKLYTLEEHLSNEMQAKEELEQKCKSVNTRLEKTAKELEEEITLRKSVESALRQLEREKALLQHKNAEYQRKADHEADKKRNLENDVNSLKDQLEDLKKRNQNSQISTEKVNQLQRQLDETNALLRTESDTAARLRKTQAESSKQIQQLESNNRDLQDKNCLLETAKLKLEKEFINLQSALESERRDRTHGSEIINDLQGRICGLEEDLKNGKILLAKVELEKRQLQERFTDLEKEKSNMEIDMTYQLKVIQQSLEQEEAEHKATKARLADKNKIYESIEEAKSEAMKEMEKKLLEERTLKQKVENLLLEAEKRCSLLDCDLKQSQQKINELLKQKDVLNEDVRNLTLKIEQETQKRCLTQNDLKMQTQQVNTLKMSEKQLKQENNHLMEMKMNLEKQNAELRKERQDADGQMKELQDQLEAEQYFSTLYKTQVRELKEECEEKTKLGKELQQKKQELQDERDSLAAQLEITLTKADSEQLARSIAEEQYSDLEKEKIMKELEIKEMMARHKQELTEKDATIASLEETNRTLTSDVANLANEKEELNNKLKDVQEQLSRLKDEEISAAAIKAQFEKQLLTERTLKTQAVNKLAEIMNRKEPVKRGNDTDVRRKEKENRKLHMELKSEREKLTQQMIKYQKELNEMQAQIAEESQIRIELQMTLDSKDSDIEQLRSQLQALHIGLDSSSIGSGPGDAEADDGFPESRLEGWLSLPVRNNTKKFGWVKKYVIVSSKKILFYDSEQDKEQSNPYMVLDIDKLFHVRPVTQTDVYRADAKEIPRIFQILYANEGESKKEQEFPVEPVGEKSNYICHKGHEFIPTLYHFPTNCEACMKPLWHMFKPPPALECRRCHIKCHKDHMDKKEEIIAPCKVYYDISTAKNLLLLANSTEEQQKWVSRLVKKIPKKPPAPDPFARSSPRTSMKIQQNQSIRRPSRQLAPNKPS

[20] = target: Tyrosine-protein kinase Lyn (Homo sapiens) (UniProt P07948); test: Inhibition of human Lyn at 1 uM
[21] = target: Tyrosine-protein kinase HCK (Homo sapiens) (UniProt P08631); test: Inhibition of human Hck at 1 uM
[22] = target: Protein-tyrosine kinase 2-beta (Homo sapiens) (UniProt Q14289); test: Inhibition of human Pyk2 at 1 uM
[23] = target: Aurora kinase A (Homo sapiens) (UniProt O14965); test: Inhibition of human Aurora-A at 1 uM
[24] = target: Macrophage colony-stimulating factor 1 receptor (Homo sapiens) (UniProt P07333); test: Inhibition of human Fms at 1 uM
[25] = target: Glycogen synthase kinase-3 alpha (Homo sapiens) (UniProt P49840); test: Inhibition of human GSK3alpha at 1 uM
[26] = target: Focal adhesion kinase 1 (Homo sapiens) (UniProt Q05397); test: Inhibition of human FAK at 1 uM
[27] = target: Hepatocyte growth factor receptor (Homo sapiens) (UniProt P08581); test: Inhibition of human Met at 1 uM
[28] = target: Tyrosine-protein kinase Lck (Homo sapiens) (UniProt P06239); test: Inhibition of human Lck at 1 uM
[29] = target: Tyrosine-protein kinase receptor UFO (Homo sapiens) (UniProt P30530); test: Inhibition of human Axl at 1 uM
[30] = target: High affinity nerve growth factor receptor (Homo sapiens) (UniProt P04629); test: Inhibition of human TrkA at 1 uM
[31] = target: Tyrosine-protein kinase ZAP-70 (Homo sapiens) (UniProt P43403); test: Inhibition of human ZAP70 at 1 uM
[32] = target: Protein kinase C gamma type (Homo sapiens) (UniProt P05129); test: Inhibition of human PKCgamma at 1 uM
[33] = target: Protein kinase C epsilon type (Homo sapiens) (UniProt Q02156); test: Inhibition of human PKCepsilon at 1 uM
[34] = target: Serine/threonine-protein kinase pim-1 (Homo sapiens) (UniProt P11309); test: Inhibition of human Pim-1 at 1 uM
[35] = target: Glycogen synthase kinase-3 beta (Homo sapiens) (UniProt P49841); test: Inhibition of human GSK3beta at 1 uM
[36] = target: Ribosomal protein S6 kinase alpha-6 (Homo sapiens) (UniProt Q9UK32); test: Inhibition of human Rsk4 at 1 uM
[37] = target: MAP kinase-activated protein kinase 5 (Homo sapiens) (UniProt Q8IW41); test: Inhibition of human PRAK at 1 uM
[38] = target: Proto-oncogene tyrosine-protein kinase receptor Ret (Homo sapiens) (UniProt P07949); test: Inhibition of human Ret at 1 uM
Chain of Proto-oncogene tyrosine-protein kinase receptor Ret (Homo sapiens) (P07949 whole entry): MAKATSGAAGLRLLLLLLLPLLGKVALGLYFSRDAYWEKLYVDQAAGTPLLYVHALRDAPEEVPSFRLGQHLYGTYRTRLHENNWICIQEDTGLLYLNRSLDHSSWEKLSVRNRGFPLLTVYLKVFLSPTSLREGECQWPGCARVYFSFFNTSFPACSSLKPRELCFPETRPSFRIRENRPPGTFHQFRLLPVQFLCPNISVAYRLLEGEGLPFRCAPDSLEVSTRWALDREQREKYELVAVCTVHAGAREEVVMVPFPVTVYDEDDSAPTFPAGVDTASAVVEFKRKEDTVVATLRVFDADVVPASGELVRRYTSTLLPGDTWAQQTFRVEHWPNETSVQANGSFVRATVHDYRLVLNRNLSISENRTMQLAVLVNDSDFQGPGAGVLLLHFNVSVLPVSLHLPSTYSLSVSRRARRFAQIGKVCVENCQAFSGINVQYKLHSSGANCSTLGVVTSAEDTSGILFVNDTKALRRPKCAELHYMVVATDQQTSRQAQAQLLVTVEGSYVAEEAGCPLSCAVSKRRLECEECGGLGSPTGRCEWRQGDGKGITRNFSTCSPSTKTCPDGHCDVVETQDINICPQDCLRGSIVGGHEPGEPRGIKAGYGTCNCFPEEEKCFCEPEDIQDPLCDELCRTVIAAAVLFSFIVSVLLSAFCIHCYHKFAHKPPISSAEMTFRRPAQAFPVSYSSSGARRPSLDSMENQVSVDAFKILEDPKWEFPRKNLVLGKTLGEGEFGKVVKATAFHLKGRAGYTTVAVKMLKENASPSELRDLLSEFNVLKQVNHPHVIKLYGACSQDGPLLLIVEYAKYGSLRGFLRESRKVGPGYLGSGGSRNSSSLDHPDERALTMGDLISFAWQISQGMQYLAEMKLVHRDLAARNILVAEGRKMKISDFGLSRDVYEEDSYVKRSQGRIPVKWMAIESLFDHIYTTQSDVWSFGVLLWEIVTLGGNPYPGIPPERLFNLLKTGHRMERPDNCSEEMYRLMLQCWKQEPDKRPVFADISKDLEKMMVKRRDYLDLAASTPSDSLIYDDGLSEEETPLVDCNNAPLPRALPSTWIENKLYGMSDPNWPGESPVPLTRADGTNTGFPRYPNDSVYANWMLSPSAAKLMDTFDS

[39] = target: Calcium/calmodulin-dependent protein kinase type II subunit delta (Homo sapiens) (UniProt Q13557); test: Inhibition of human CaMK2delta at 1 uM
[40] = target: ALK tyrosine kinase receptor (Homo sapiens) (UniProt Q9UM73); test: Inhibition of human Alk at 1 uM
Chain of ALK tyrosine kinase receptor (Homo sapiens) (Q9UM73 19-1620 limits assumed): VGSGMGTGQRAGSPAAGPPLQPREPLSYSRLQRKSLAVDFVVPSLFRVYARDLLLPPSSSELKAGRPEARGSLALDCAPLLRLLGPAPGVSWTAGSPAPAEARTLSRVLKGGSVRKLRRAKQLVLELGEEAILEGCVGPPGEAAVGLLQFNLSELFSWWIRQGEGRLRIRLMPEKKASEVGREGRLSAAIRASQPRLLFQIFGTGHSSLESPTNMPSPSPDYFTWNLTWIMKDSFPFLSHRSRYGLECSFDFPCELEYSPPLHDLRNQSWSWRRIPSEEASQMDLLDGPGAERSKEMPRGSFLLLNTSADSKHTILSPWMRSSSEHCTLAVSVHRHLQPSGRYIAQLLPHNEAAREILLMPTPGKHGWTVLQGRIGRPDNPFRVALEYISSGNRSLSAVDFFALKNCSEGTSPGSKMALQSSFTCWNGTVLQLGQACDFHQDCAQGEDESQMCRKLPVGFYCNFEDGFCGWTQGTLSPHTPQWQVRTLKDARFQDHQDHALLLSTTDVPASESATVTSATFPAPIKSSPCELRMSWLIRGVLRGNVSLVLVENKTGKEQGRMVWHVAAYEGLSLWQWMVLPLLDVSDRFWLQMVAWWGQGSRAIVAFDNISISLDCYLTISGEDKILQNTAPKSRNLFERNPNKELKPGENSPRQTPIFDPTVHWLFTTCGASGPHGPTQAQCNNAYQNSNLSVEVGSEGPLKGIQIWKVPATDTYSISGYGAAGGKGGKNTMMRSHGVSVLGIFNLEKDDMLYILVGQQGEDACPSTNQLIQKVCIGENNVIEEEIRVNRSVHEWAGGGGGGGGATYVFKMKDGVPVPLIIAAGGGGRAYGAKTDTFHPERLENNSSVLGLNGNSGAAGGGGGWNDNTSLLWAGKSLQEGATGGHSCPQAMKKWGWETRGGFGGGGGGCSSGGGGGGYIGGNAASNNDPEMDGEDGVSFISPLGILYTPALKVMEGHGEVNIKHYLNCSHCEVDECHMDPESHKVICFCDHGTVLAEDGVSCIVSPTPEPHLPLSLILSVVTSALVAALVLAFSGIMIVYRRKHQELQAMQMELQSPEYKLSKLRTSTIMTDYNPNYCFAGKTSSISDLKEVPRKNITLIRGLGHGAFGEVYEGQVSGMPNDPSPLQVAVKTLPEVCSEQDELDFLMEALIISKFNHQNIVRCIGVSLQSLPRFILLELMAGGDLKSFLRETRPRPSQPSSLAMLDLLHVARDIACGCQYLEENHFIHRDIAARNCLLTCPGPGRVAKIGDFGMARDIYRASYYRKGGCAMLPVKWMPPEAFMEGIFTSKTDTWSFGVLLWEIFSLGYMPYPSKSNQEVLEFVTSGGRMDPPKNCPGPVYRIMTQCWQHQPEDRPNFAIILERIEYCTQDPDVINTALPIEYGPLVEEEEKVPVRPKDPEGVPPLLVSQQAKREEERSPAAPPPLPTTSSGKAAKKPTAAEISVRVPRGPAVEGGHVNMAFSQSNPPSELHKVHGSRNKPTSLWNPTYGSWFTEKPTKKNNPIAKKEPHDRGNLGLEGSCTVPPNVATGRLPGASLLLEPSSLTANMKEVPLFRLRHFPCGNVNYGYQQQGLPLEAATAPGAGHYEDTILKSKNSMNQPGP

[41] = target: Proto-oncogene tyrosine-protein kinase Src (Homo sapiens) (UniProt P12931); test: Inhibition of human cSRC at 1 uM
[42] = target: Tyrosine-protein kinase Fyn (Homo sapiens) (UniProt P06241); test: Inhibition of human Fyn at 1 uM
Chain of Tyrosine-protein kinase Fyn (Homo sapiens) (P06241 2-537 limits assumed): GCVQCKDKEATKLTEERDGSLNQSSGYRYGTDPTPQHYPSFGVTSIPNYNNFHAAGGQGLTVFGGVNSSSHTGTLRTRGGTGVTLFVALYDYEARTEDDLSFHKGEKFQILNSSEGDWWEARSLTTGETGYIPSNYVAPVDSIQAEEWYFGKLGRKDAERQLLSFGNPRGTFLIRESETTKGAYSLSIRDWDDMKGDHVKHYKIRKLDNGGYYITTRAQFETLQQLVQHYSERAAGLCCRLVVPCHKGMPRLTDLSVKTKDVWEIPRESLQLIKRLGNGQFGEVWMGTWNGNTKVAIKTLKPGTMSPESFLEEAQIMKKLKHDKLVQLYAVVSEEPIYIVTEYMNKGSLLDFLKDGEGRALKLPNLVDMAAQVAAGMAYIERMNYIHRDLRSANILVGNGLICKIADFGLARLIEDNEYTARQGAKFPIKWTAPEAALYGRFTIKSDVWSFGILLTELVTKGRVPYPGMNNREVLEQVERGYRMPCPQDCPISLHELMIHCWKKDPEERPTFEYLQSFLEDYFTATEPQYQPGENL

[43] = target: Fibroblast growth factor receptor 3 (Homo sapiens) (UniProt P22607); test: Inhibition of human FGFR3 at 1 uM

IC50 [2]: 1 µM
Compound: CC(=O)N1CCC(C(=O)Nc2cc(Nc3cnccn3)nc(-c3ccnc(N4CCNCC4)c3)c2)CC1
IC50 [1]: > 20 µM

IC50 [2]: 0.169 µM
Compound: Cc1cc(C(=O)Nc2cc(Nc3cnccn3)nc(-c3ccnc(N4CCNCC4)c3)c2)n(C)n1
IC50 [1]: > 20 µM

IC50 [2]: 0.585 µM
Compound: Oc1ccc(CNc2cc(Nc3cnccn3)nc(-c3ccnc(N4CCNCC4)c3)c2)cc1
IC50 [1]: > 20 µM

IC50 [2]: 0.122 µM
Compound: O=C(Nc1cc(Nc2cnccn2)nc(-c2ccnc(N3CCNCC3)c2)c1)c1cccnc1
IC50 [1]: > 20 µM

IC50 [2]: 0.352 µM
Compound: O=C(Cc1cccnc1)Nc1cc(Nc2cnccn2)nc(-c2ccnc(N3CCNCC3)c2)c1
IC50 [1]: > 20 µM

IC50 [2]: 0.331 µM
Compound: O=C(Nc1cc(Nc2cnccn2)nc(-c2ccnc(N3CCNCC3)c2)c1)c1cncnc1
IC50 [1]: > 20 µM

IC50 [2]: 0.362 µM
Compound: O=C(Nc1cc(Nc2cnccn2)nc(-c2ccnc(N3CCNCC3)c2)c1)c1ccccc1
IC50 [1]: > 20 µM

IC50 [2]: 0.188 µM
Compound: CNc1cc(Nc2cnccn2)nc(-c2ccnc(N3CCNCC3)c2)c1
IC50 [1]: > 20 µM

Second part, the molecule before the results:

Compound: FC(F)(F)c1ccnc(Nc2cccc(-c3ccnc(N4CCNCC4)c3)n2)c1
IC50 [1]: 1 µM

Compound: O=C(O)c1ccc(C(=O)Nc2cc(Nc3cnccn3)nc(-c3ccnc(N4CCNCC4)c3)c2)cc1
IC50 [1]: > 20 µM | IC50 [2]: 0.14 µM

Compound: O=C(Nc1cc(Nc2cnccn2)nc(-c2ccnc(N3CCNCC3)c2)c1)C1CCNCC1
inhibition at 1 µM [3]: 14% | IC50 [1]: > 20 µM

Compound: c1cc(Nc2cnccn2)nc(-c2ccnc(N3CCNCC3)c2)c1
IC50 [1]: > 15 µM

Compound: FC(F)(F)c1ccnc(Nc2cccc(-c3cccc(N4CCNCC4)c3)n2)c1
IC50 [1]: 1 µM

Compound: O=C(Nc1cc(Nc2cnccn2)nc(-c2ccnc(N3CCNCC3)c2)c1)c1ccc(C(=O)O)nc1
IC50 [1]: > 20 µM | IC50 [2]: 0.204 µM

Compound: c1cc(-c2cccc(Nc3cnccn3)n2)cc(N2CCNCC2)c1
IC50 [1]: > 15 µM

Compound: Nc1cc(Nc2cnccn2)nc(-c2ccnc(N3CCNCC3)c2)c1
inhibition [4]: < 50% | inhibition [5]: > 50% | inhibition [6]: < 50% | inhibition [7]: < 50% | inhibition [8]: < 50% | inhibition [9]: > 50% | inhibition [10]: < 50% | inhibition [11]: < 50% | inhibition [12]: > 50% | inhibition [13]: < 50% | inhibition [14]: < 50% | inhibition [15]: > 50% | inhibition [16]: > 50% | inhibition [17]: < 50% | inhibition [18]: < 50% | inhibition [19]: < 50% | inhibition [20]: > 50% | inhibition [21]: > 50% | inhibition [22]: < 50% | inhibition [23]: < 50% | inhibition [24]: < 50% | inhibition [25]: > 50% | inhibition [26]: < 50% | inhibition [27]: < 50% | inhibition [28]: > 50% | inhibition [29]: < 50% | inhibition [30]: < 50% | inhibition [31]: < 50% | inhibition [32]: < 50% | IC50 [1]: > 20 µM | inhibition [33]: < 50% | inhibition [34]: < 50% | inhibition [35]: < 50% | inhibition [36]: < 50% | IC50 [2]: 0.118 µM | inhibition [37]: < 50% | inhibition [38]: > 50% | inhibition [39]: < 50% | inhibition [40]: < 50% | inhibition [41]: > 50% | inhibition [42]: < 50% | inhibition [43]: < 50%

Compound: Cc1ccnc(Nc2cccc(-c3ccnc(N4CCNCC4)c3)n2)c1
IC50 [1]: 1 µM
